Laboratory results published in ChEMBL document CHEMBL3272208, “(Vinylaryloxy)acetic acids. A new class of diuretic agents. 3. ((2-Nitro-1-alkenyl)aryloxy)acetic acids” (1976).

How the values were obtained:
Canis familiaris [1] = assay: Diuretic activity in mongrel dog assessed as sodium level in excreted urine at 5 mg/kg, iv measured […] after dosage (reference value: 1 to 91 uequiv/min); assay type: functional, Canis lupus familiaris
Method in brief: (§1)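 Compounds were given iv to dogs as Na salts in H2O. […] The baseline is the mean of two 15-min periods before dosing. The response is the mean of two consecutive 15-min periods of maximal Na+ excretion, usually 15–45 min post-dose. Na+, K+ and Cl- are in μequiv/min and urine volume in ml/min, reported as control/drug.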

Canis familiaris [2] = assay: Diuretic activity in mongrel dog assessed as potassium level in excreted urine at 5 mg/kg, iv measured between 15 to 45 mins after dosage (reference value: 12 to 70 uequiv/min); assay type: functional, Canis lupus familiaris; method in brief: as §1
Canis familiaris [3] = assay: Diuretic activity in mongrel dog assessed as chloride level in excreted urine at 5 mg/kg, iv measured between 15 to 45 mins after dosage (reference value: 1 to 65 uequiv/min); assay type: functional, Canis lupus familiaris; method in brief: as §1
Canis familiaris [4] = assay: Diuretic activity in mongrel dog assessed as volume of excreted urine at 5 mg/kg, iv measured between 15 to 45 mins after dosage (reference value: 1 to 5 ml/min); assay type: functional, Canis lupus familiaris; method in brief: as §1
Canis familiaris [5] = assay: Diuretic activity in mongrel dog assessed as sodium level in excreted urine at 10 mg/kg, iv measured […] after dosage (reference value: 5 to 66 uequiv/min); assay type: functional, Canis lupus familiaris; method in brief: as §1
Canis familiaris [6] = assay: Diuretic activity in mongrel dog assessed as potassium level in excreted urine at 10 mg/kg, iv measured between 15 to 45 mins after dosage (reference value: 7 to 63 uequiv/min); assay type: functional, Canis lupus familiaris; method in brief: as §1
Canis familiaris [7] = assay: Diuretic activity in mongrel dog assessed as chloride level in excreted urine at 10 mg/kg, iv measured between 15 to 45 mins after dosage (reference value: 3 to 64 uequiv/min); assay type: functional, Canis lupus familiaris
Method in brief: (§2)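 Compounds were given iv to dogs as Na salts in H2O. The baseline is the mean of two 15-min periods before dosing. The response is the mean of two consecutive 15-min periods of maximal Na+ excretion, usually 15–45 min post-dose. Na+, K+ and Cl- are in μequiv/min and urine volume in ml/min, reported as control/drug.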

Canis familiaris [8] = assay: Diuretic activity in mongrel dog assessed as volume of excreted urine at 10 mg/kg, iv measured between 15 to 45 mins after dosage (reference value: 1 to 4 ml/min); assay type: functional, Canis lupus familiaris; method in brief: as §1
Canis familiaris [9] = assay: Diuretic activity in mongrel dog assessed as sodium level in excreted urine at 1 mg/kg, iv measured […] after dosage (reference value: 3 to 95 uequiv/min); assay type: functional, Canis lupus familiaris; method in brief: as §2
Canis familiaris [10] = assay: Diuretic activity in mongrel dog assessed as potassium level in excreted urine at 1 mg/kg, iv measured between 15 to 45 mins after dosage (reference value: 6 to 47 uequiv/min); assay type: functional, Canis lupus familiaris; method in brief: as §1
Canis familiaris [11] = assay: Diuretic activity in mongrel dog assessed as chloride level in excreted urine at 1 mg/kg, iv measured between 15 to 45 mins after dosage (reference value: 1 to 70 uequiv/min); assay type: functional, Canis lupus familiaris; method in brief: as §2
Canis familiaris [12] = assay: Diuretic activity in mongrel dog assessed as volume of excreted urine at 1 mg/kg, iv measured between 15 to 45 mins after dosage (reference value: 1 to 4 ml/min); assay type: functional, Canis lupus familiaris; method in brief: as §1
Canis familiaris [13] = assay: Diuretic activity in mongrel dog assessed as sodium level in excreted urine at 5 mg/kg, po measured for 6 hrs (reference value: 2 mequivalents); assay type: functional, Canis lupus familiaris
Canis familiaris [14] = assay: Diuretic activity in mongrel dog assessed as potassium level in excreted urine at 5 mg/kg, po measured for 6 hrs (reference value: 1 mequivalents); assay type: functional, Canis lupus familiaris
Canis familiaris [15] = assay: Diuretic activity in mongrel dog assessed as chloride level in excreted urine at 5 mg/kg, po measured for 6 hrs (reference value: 2 mequivalents); assay type: functional, Canis lupus familiaris
Canis familiaris [16] = assay: Diuretic activity in mongrel dog assessed as volume of excreted urine at 5 mg/kg, po measured for 6 hrs (RVb = 180 ml)
Canis familiaris [17] = assay: Diuretic activity in mongrel dog assessed as sodium level in excreted urine at 1 mg/kg, po measured for 6 hrs (reference value: 2 mequivalents); assay type: functional, Canis lupus familiaris
Canis familiaris [18] = assay: Diuretic activity in mongrel dog assessed as potassium level in excreted urine at 1 mg/kg, po measured for 6 hrs (reference value: 1 mequivalents); assay type: functional, Canis lupus familiaris
Canis familiaris [19] = assay: Diuretic activity in mongrel dog assessed as chloride level in excreted urine at 1 mg/kg, po measured for 6 hrs (reference value: 2 mequivalents); assay type: functional, Canis lupus familiaris
Canis familiaris [20] = assay: Diuretic activity in mongrel dog assessed as volume of excreted urine at 1 mg/kg, po measured for 6 hrs (RVb = 180 ml)

Row | SMILES | Activity (Canis familiaris [1]) [uEq/min] | Activity (Canis familiaris [2]) [uEq/min] | Activity (Canis familiaris [3]) | Activity (Canis familiaris [4]) [mL/min] | Activity (Canis familiaris [5]) [uEq/min] | Activity (Canis familiaris [6]) [uEq/min] | Activity (Canis familiaris [7]) [uEq/min] | Activity (Canis familiaris [8]) [mL/min] | also measured
1 | CC/C(=C\c1cc(Cl)ccc1OCC(=O)O)[N+](=O)[O-] | 117 | 48 | 75 uEq/min | 4 |  |  |  |  | 
2 | CC/C(=C\c1cc(Cl)cc(Cl)c1OCC(=O)O)[N+](=O)[O-] |  |  |  |  | 71 | 29 | 6 | 3 | 
3 | O=C(O)COc1ccc(/C=C/[N+](=O)[O-])cc1 | 80 | 35 | 5 uEq/min | 2 |  |  |  |  | 
4 | C/C(=C\c1ccc(OCC(=O)O)cc1)[N+](=O)[O-] |  |  |  |  | 649 | 70 | 611 | 6 | Activity (Canis familiaris [9]): 82 uEq/min; Activity (Canis familiaris [10]): 12 uEq/min; Activity (Canis familiaris [11]): 61 uEq/min; Activity (Canis familiaris [12]): 2 mL/min; Activity (Canis familiaris [13]): 6 milliequivalent; Activity (Canis familiaris [14]): 2 milliequivalent; Activity (Canis familiaris [15]): 4 milliequivalent; Activity (Canis familiaris [16]): 378 mL
5 | CC/C(=C\c1cccc(OCC(=O)O)c1)[N+](=O)[O-] |  |  |  |  | 452 | 76 | 639 | 7 | 
6 | CCCC/C(=C\c1ccc(OCC(=O)O)c(Cl)c1Cl)[N+](=O)[O-] |  |  |  |  |  |  |  |  | Activity (Canis familiaris [9]): 322 uEq/min; Activity (Canis familiaris [10]): 78 uEq/min; Activity (Canis familiaris [11]): 364 uEq/min; Activity (Canis familiaris [12]): 4 mL/min
7 | CCCCC/C(=C\c1ccc(OCC(=O)O)c(Cl)c1Cl)[N+](=O)[O-] |  |  |  |  |  |  |  |  | Activity (Canis familiaris [9]): 179 uEq/min; Activity (Canis familiaris [10]): 56 uEq/min; Activity (Canis familiaris [11]): 269 uEq/min; Activity (Canis familiaris [12]): 3 mL/min; Activity (Canis familiaris [17]): 10 milliequivalent; Activity (Canis familiaris [18]): 3 milliequivalent; Activity (Canis familiaris [19]): 9 milliequivalent; Activity (Canis familiaris [20]): 413 mL
8 | O=C(O)COc1c(Cl)cc(Cl)cc1/C=C/[N+](=O)[O-] | 33 | 33 | 3 uEq/min | 2 |  |  |  |  | 
9 | C/C(=C\c1cc(Cl)cc(Cl)c1OCC(=O)O)[N+](=O)[O-] | 80 | 25 | 41 uEq/min | 3 |  |  |  |  | 
10 | C/C(=C\c1ccc(C(=O)O)cc1Cl)[N+](=O)[O-] |  |  |  |  | 364 | 45 | 335 | 7 | 
11 | CC/C(=C\c1ccc(C(=O)O)cc1Cl)[N+](=O)[O-] |  |  |  |  | 182 | 63 | 146 | 3 | 
12 | CC/C(=C\c1ccc(OCCCC(=O)O)c(Cl)c1Cl)[N+](=O)[O-] | 62 | 29 | 28 uEq/min | 3 |  |  |  |  | 
13 | COC(=O)COc1ccc(/C=C(\C)[N+](=O)[O-])c(Cl)c1Cl |  |  |  |  |  |  |  |  | Activity (Canis familiaris [13]): 37 milliequivalent; Activity (Canis familiaris [14]): 7 milliequivalent; Activity (Canis familiaris [15]): 47 milliequivalent; Activity (Canis familiaris [16]): 769 mL
14 | CC(=O)/C=C/c1ccc(OCC(=O)O)c(Cl)c1Cl | 911 | 76 | 1080 µequiv/min | 8 |  |  |  |  | 
